Data from ChEMBL document CHEMBL4689842, “EUbOPEN Chemogenomics Library wave 1” (2021).
“And” between values parts separate entries of the source, which are not always exact repeats. Equal entries are not always repeated.

Test system: U2OS
Assay: Multiplex assay against U2OS
Type: toxicity, cell-based
Details: human
In short: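 Values for tubulin, mitochondrial-mass and membrane-permeability phenotypes are per cents of cells with healthy nuclei. These cells were identified by CellPathfinder machine-learning gating of live cells that had been stained at seeding with Hoechst33342, BioTracker Green Microtubule Cytoskeleton Dye, MitoTracker Red and Annexin V Alexa Fluor 680 and imaged on a CQ1 microscope at 37°C and 5% CO2 after compound addition. The gating first set Hoechst high-intensity objects apart from normal cells, then split normal cells into healthy, pyknosed or fragmented nuclei, and pyknosed cells into mitotic or apoptotic.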

[1] = 12 h, 1 µM, compound concentration 1 uM, replicate 1
[2] = 12 h, 1 µM, compound concentration 1 uM, replicate 2
[3] = 12 h, 10 µM, compound concentration 10 uM, replicate 1
[4] = 12 h, 10 µM, compound concentration 10 uM, replicate 2
[5] = 24 h, 1 µM, compound concentration 1 uM, replicate 1
[6] = 24 h, 1 µM, compound concentration 1 uM, replicate 2
[7] = 24 h, 10 µM, compound concentration 10 uM, replicate 1
[8] = 24 h, 10 µM, compound concentration 10 uM, replicate 2
[9] = 48 h, 10 µM, compound concentration 10 uM, replicate 1
[10] = 48 h, 10 µM, compound concentration 10 uM, replicate 2

Compound: CNC(=O)c1nn(C)c2c1C(C)(C)Cc1cnc(Nc3ccc(N4CCN(C)CC4)cc3)nc1-2 [MILCICLIB]
- Population Apoptotic (%) [1]: 39%
- Population Fragmented Nuclei (%) [1]: 17%
- Population Healthy Nuclei (%) [1]: 66%
- Population Hoechst High Intensity Objects (%) [1]: 6%
- Population Membrane Permeable-Phenotype (%) [1]: 25%
- Population Mitochondria Different-Phenotype (%) [1]: 64%
- Population Mitotic Cells (%) [1]: 60%
- Population Normal (%) [1]: 93%
- Population Pyknosed Nuclei (%) [1]: 15%
- Population Tubulin-Different-Phenotype (%) [1]: 100%
- Total Cell Count [1]: 194
- Population Apoptotic (%) [2]: 58%
- Population Fragmented Nuclei (%) [2]: 18%
- Population Healthy Nuclei (%) [2]: 69%
- Population Hoechst High Intensity Objects (%) [2]: 18%
- Population Membrane Permeable-Phenotype (%) [2]: 12%
- Population Mitochondria Different-Phenotype (%) [2]: 76%
- Population Mitotic Cells (%) [2]: 41%
- Population Normal (%) [2]: 81%
- Population Pyknosed Nuclei (%) [2]: 12%
- Population Tubulin-Different-Phenotype (%) [2]: 90%
- Total Cell Count [2]: 163
- Population Apoptotic (%) [3]: 60% and 50% and 62%
- Population Fragmented Nuclei (%) [3]: 16% and 20% and 13%
- Population Healthy Nuclei (%) [3]: 49% and 42% and 64%
- Population Hoechst High Intensity Objects (%) [3]: 7% and 10% and 5%
- Population Membrane Permeable-Phenotype (%) [3]: 20% and 15% and 29%
- Population Mitochondria Different-Phenotype (%) [3]: 95% and 98% and 57%
- Population Mitotic Cells (%) [3]: 40% and 50% and 37%
- Population Normal (%) [3]: 92% and 89% and 94%
- Population Pyknosed Nuclei (%) [3]: 33% and 37% and 21%
- Population Tubulin-Different-Phenotype (%) [3]: 98% and 100% and 99%
- Total Cell Count [3]: 208 and 243 and 221
- Population Apoptotic (%) [4]: 73% and 55%
- Population Fragmented Nuclei (%) [4]: 12% and 8%
- Population Healthy Nuclei (%) [4]: 54% and 68% and 62%
- Population Membrane Permeable-Phenotype (%) [4]: 28% and 25% and 24%
- Population Mitochondria Different-Phenotype (%) [4]: 100% and 76%
- Population Mitotic Cells (%) [4]: 26% and 44%
- Population Normal (%) [4]: 90% and 85% and 97%
- Population Pyknosed Nuclei (%) [4]: 25% and 19% and 29%
- Population Tubulin-Different-Phenotype (%) [4]: 91%
- Total Cell Count [4]: 122 and 87 and 65
- Population Apoptotic (%) [5]: 85%
- Population Fragmented Nuclei (%) [5]: 17%
- Population Healthy Nuclei (%) [5]: 54%
- Population Hoechst High Intensity Objects (%) [5]: 11%
- Population Membrane Permeable-Phenotype (%) [5]: 33%
- Population Mitochondria Different-Phenotype (%) [5]: 92%
- Population Mitotic Cells (%) [5]: 14%
- Population Normal (%) [5]: 88%
- Population Pyknosed Nuclei (%) [5]: 27%
- Population Tubulin-Different-Phenotype (%) [5]: 100%
- Total Cell Count [5]: 186
- Population Apoptotic (%) [6]: 86%
- Population Fragmented Nuclei (%) [6]: 20%
- Population Healthy Nuclei (%) [6]: 60%
- Population Hoechst High Intensity Objects (%) [6]: 23%
- Population Membrane Permeable-Phenotype (%) [6]: 22%
- Population Mitochondria Different-Phenotype (%) [6]: 83%
- Population Mitotic Cells (%) [6]: 13%
- Population Normal (%) [6]: 76%
- Population Pyknosed Nuclei (%) [6]: 18%
- Population Tubulin-Different-Phenotype (%) [6]: 87%
- Total Cell Count [6]: 160
- Population Apoptotic (%) [7]: 78% and 87% and 84%
- Population Fragmented Nuclei (%) [7]: 20% and 22% and 15%
- Population Healthy Nuclei (%) [7]: 27% and 32% and 52%
- Population Hoechst High Intensity Objects (%) [7]: 15% and 11%
- Population Membrane Permeable-Phenotype (%) [7]: 40% and 25% and 36%
- Population Mitochondria Different-Phenotype (%) [7]: 100% and 93%
- Population Mitotic Cells (%) [7]: 21% and 12% and 15%
- Population Normal (%) [7]: 84% and 88%
- Population Pyknosed Nuclei (%) [7]: 51% and 45% and 32%
- Population Tubulin-Different-Phenotype (%) [7]: 100% and 95% and 96%
- Total Cell Count [7]: 235 and 238 and 280
- Population Apoptotic (%) [8]: 66% and 83% and 86%
- Population Fragmented Nuclei (%) [8]: 9% and 14%
- Population Healthy Nuclei (%) [8]: 49% and 64% and 61%
- Population Hoechst High Intensity Objects (%) [8]: 12% and 13% and 18%
- Population Membrane Permeable-Phenotype (%) [8]: 56% and 31% and 62%
- Population Mitochondria Different-Phenotype (%) [8]: 82%
- Population Mitotic Cells (%) [8]: 33% and 16% and 13%
- Population Normal (%) [8]: 87% and 86% and 81%
- Population Pyknosed Nuclei (%) [8]: 40% and 21% and 28%
- Population Tubulin-Different-Phenotype (%) [8]: 93%
- Total Cell Count [8]: 78 and 113 and 118
- Population Apoptotic (%) [9]: 86% and 85%
- Population Fragmented Nuclei (%) [9]: 29% and 24%
- Population Healthy Nuclei (%) [9]: 9% and 15%
- Population Hoechst High Intensity Objects (%) [9]: 15% and 20%
- Population Membrane Permeable-Phenotype (%) [9]: 26% and 55%
- Population Mitochondria Different-Phenotype (%) [9]: 100%
- Population Mitotic Cells (%) [9]: 13% and 14%
- Population Normal (%) [9]: 84% and 79%
- Population Pyknosed Nuclei (%) [9]: 61% and 59%
- Population Tubulin-Different-Phenotype (%) [9]: 89%
- Total Cell Count [9]: 315 and 232
- Population Apoptotic (%) [10]: 76% and 84%
- Population Fragmented Nuclei (%) [10]: 11% and 10%
- Population Healthy Nuclei (%) [10]: 38% and 52%
- Population Hoechst High Intensity Objects (%) [10]: 30% and 27%
- Population Membrane Permeable-Phenotype (%) [10]: 87% and 71%
- Population Mitochondria Different-Phenotype (%) [10]: 97%
- Population Mitotic Cells (%) [10]: 23% and 15%
- Population Normal (%) [10]: 70% and 72%
- Population Pyknosed Nuclei (%) [10]: 50% and 37%
- Population Tubulin-Different-Phenotype (%) [10]: 100% and 95%
- Total Cell Count [10]: 118 and 104
